From ChEMBL document CHEMBL4261499, “Chiral disubstituted piperidinyl ureas: a class of dual diacylglycerol lipase-α and ABHD6 inhibitors” (Medchemcomm, 2017) come the findings set out here.

Experiment [1] concerns the target T1, Diacylglycerol lipase-alpha (Mus musculus) (UniProt Q6WQJ1).
T1 sequence (whole entry): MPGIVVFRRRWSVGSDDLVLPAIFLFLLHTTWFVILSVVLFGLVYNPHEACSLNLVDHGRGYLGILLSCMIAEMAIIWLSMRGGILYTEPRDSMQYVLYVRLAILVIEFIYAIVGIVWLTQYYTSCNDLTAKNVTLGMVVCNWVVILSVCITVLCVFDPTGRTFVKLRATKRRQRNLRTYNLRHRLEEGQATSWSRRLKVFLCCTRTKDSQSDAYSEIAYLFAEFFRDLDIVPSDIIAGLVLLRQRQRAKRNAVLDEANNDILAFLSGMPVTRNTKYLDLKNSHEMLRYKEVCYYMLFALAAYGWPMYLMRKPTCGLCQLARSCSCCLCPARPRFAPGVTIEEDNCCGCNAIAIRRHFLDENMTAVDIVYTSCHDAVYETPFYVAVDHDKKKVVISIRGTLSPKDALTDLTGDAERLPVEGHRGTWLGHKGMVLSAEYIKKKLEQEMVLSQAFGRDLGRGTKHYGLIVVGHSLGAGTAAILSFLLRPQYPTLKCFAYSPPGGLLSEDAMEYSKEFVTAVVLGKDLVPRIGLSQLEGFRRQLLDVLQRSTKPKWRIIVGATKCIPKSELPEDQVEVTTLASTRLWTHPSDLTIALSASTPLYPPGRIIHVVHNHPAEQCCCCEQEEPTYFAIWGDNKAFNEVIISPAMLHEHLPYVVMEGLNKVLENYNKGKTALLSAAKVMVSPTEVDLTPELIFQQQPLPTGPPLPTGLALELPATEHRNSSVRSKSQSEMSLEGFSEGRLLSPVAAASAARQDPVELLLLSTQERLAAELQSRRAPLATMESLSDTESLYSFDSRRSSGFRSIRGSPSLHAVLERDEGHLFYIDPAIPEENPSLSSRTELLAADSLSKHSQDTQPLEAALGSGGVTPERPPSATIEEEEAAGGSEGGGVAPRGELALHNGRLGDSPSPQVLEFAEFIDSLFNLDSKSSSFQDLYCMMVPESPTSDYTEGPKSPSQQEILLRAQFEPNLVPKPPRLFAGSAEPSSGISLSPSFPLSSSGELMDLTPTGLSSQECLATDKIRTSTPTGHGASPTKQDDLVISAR
The experiment can be described thus: Inhibition of MB064 labelling of DAGLalpha in mouse brain homogenates at 10 uM pretreated for 30 mins followed by MB064 addition and measured after 20 mins by activity based protein profiling assay relative to control. It is filed as tissue-based. A digest of the protocol: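 Mouse brain membrane proteome preincubated 30 min with inhibitor (10 μM), then labelled with MB064 probe (0.25 μM, 20 min). Readout by gel-based competitive ABPP. Band intensities corrected for protein loading per lane from Coomassie staining. Means ± SEM, n = 3.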

In experiment [2] the target is T2, Monoacylglycerol lipase ABHD6 (Homo sapiens, UniProt Q9BV23).
T2 sequence (Q9BV23 whole entry): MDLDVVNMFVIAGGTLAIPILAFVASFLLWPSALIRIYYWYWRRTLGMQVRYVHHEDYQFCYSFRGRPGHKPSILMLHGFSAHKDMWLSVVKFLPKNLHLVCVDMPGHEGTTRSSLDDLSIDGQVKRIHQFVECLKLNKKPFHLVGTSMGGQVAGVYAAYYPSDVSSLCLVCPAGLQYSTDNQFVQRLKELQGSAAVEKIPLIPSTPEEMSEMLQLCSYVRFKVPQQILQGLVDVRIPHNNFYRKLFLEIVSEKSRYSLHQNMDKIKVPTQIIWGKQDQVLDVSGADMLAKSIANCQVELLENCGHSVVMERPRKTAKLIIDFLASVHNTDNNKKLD
The experiment can be described thus: Inhibition of recombinant human ABHD6 expressed in HEK293 cells by AmplifuTM red dye based fluorescence assay. It is filed as cell-based. A digest of the protocol: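 Membranes from transiently transfected HEK293T cells expressing human ABHD6, 40 μg mL-1 final protein. Real-time coupled fluorescence assay with natural substrate 2-AG (25 μM). Glycerol released is detected via glycerol kinase, glycerol-3-phosphate oxidase and HRP (0.2 U mL-1 each), 0.125 mM ATP and 10 μM Amplifu Red. Assay contains 5% DMSO and 0.5% acetonitrile. pIC50 ± SEM.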

In experiment [3] the target is T3, Diacylglycerol lipase-alpha (Homo sapiens, UniProt Q9Y4D2).
T3 sequence (Q9Y4D2 whole entry): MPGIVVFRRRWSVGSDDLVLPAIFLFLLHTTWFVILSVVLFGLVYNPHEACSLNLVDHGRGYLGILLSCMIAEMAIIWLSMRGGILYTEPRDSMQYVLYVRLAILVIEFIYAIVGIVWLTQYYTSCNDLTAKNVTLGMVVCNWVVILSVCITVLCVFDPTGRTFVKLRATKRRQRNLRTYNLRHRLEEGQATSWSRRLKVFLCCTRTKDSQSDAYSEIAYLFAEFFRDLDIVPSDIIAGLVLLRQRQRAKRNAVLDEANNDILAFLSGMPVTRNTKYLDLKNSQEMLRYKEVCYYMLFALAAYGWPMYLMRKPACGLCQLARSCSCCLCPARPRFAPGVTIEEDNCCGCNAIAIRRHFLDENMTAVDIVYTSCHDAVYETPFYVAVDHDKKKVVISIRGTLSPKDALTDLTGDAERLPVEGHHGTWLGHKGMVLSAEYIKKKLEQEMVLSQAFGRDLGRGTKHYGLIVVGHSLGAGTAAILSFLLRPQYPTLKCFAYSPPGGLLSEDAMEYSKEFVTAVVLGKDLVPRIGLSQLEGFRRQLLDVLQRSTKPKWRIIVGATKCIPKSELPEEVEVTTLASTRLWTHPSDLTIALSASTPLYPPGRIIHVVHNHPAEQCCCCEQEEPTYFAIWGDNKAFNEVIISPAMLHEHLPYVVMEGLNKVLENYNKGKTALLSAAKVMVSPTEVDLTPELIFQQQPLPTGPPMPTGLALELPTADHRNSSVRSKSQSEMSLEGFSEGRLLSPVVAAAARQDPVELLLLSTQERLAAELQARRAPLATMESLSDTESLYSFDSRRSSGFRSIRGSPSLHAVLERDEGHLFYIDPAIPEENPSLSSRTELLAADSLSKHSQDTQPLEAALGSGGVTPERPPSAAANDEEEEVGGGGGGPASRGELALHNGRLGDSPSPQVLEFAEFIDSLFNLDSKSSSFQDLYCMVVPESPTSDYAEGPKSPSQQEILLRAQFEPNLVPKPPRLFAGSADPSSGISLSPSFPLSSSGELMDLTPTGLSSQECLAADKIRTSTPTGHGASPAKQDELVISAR
The experiment can be described thus: Inhibition of recombinant human DAGLalpha expressed in HEK293 cells using PNP-butyrate as substrate pretreated for 20 to 30 mins followed by substrate addition measured every 60 secs for 20 mins by colorimetric method. It is filed as cell-based. A digest of the protocol:
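Membrane fraction from HEK293T cells transiently transfected with human DAGLα (PEI transfection, harvested at 72 h). Membranes used at 0.05 μg μL-1 final protein in 50 mM HEPES pH 7.2. Colorimetric readout of para-nitrophenylbutyrate hydrolysis. pIC50 ± SEM.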

What is called inhibition is how much of the control response was suppressed. Usually IC50 stands for the midpoint of a concentration-inhibition curve.

Molecules are shown by their SMILES.

`O=C(N1CCC=C[C@@H]1COCc1ccccc1)n1cc(-c2ccc(-c3ccccc3)cc2)nn1`: the inhibition in experiment [1] was found to be 94%. Besides, the values for the 50% inhibitory concentration (IC50) in experiment [2] and in experiment [3] were 0.0126 µM and 0.0251 µM, respectively.
`O=C(N1CCC=C[C@@H]1COCc1ccccc1)n1cc(-c2ccc([N+](=O)[O-])cc2)nn1`: in experiment [1], the inhibition was 95%. For the same compound, the half-maximal inhibitory concentration (IC50) in experiment [2] is 0.0316 µM; in experiment [3], 0.0158 µM.
For `O=C(N1C[C@@H](O)C=C[C@@H]1COCc1ccccc1)n1cc(-c2ccc(-c3ccccc3)cc2)nn1` the same measures were 85%, 0.01 µM and 0.0316 µM.
For `O=C(N1CCC=C[C@@H]1COCc1ccccc1)n1cc(-c2ccc(Br)cc2)nn1` the same measures were 93%, 0.0158 µM and 0.0158 µM.
For `O=C(N1CCCC[C@@H]1COCc1ccccc1)n1cc(-c2ccc(-c3ccccc3)cc2)nn1` the same measures were 96%, 0.00316 µM and 0.0794 µM.
Consider `O=C(N1CCC=C[C@@H]1COCc1ccccc1)n1cc(-c2ccccc2)nn1`, for which the inhibition in experiment [1] worked out at 89%. The concentration for half-maximal inhibition (IC50) in experiment [2] and in experiment [3] was 0.158 µM in each case.
With `O=C(N1CCC=C[C@@H]1COCc1ccccc1)n1cc(-c2ccc(Oc3ccccc3)cc2)nn1`, the inhibition in experiment [1] is 93%. In addition, the IC50 in experiment [2] was 0.00631 µM; in experiment [3] it was 0.0251 µM.
